Test results reported in ChEMBL document CHEMBL1121696, “Antimicrobial 3-methyleneflavanones” (1981).
Values after ≈ are worked out from the molar mass of the structure shown.

What was measured:
Trichophyton benhamiae [1] = experiment: Compound was tested for the antimicrobial activity against Trichophyton mentagrophytes (ATCC 4807); Range is 12.5-50; format: functional, Arthroderma benhamiae
Summary of the method: (§1)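 Spores came from Eugon agar slants grown 1 week at 32 °C, suspended at 10⁶/mL in Eugon broth or saline, and applied by Steers replicator. The lowest inhibitory concentration was read after 48-72 h at 32 °C.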

Candida albicans [2] = experiment: Compound was tested for the antimicrobial activity against Candida albicans (ATCC 10231, NRRL Y-477); Range is 100 to >100; format: functional
Summary of the method: (§2)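 Agar dilution MIC. Stocks and twofold serial dilutions in DMF or 50% aqueous DMF were mixed 1:100 into molten Eugon agar, giving final 100, 50, 25, 12.5, 6.2, 3.1 mcg/mL (further dilutions sometimes) and ≤1% DMF. Inocula came from 24 h Eugon agar slants at 32 °C, suspended at 10⁶ cells/mL and applied with a Steers replicator. MIC (lowest concentration inhibiting growth) was read after 24 h at 32 °C.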

Aspergillus niger = experiment: Antimicrobial activity against Aspergillus niger (ATCC 16404); format: functional; summary of the method: as §1
Candida albicans [3] = experiment: Antimicrobial activity against Candida albicans (ATCC 10231, NRRL Y-477); format: functional; summary of the method: as §2
Enterococcus faecalis [4] = experiment: Antimicrobial activity against Streptococcus faecalis (ATCC 10541); format: functional; summary of the method: as §2
Trichophyton benhamiae [5] = experiment: Compound was tested for the antimicrobial activity against Trichophyton mentagrophytes (ATCC 4807); Range is 50 to >100; format: functional, Arthroderma benhamiae; summary of the method: as §1
Staphylococcus aureus [6] = experiment: Compound was tested for the antimicrobial activity against Staphylococcus aureus (ATCC 6538, NRRL B2747); Range is 50-100; format: functional; summary of the method: as §2
Staphylococcus aureus [7] = experiment: Antimicrobial activity against Staphylococcus aureus (ATCC 6538, NRRL B2747); Range is <3.1-6.2; format: functional; summary of the method: as §2
Trichophyton benhamiae [8] = experiment: Compound was tested for the antimicrobial activity against Trichophyton mentagrophytes (ATCC 4807); Range is <3.1-12.5; format: functional, Arthroderma benhamiae; summary of the method: as §1
Staphylococcus aureus [9] = experiment: Antimicrobial activity against Staphylococcus aureus (ATCC 6538, NRRL B2747); format: functional; summary of the method: as §2
Trichophyton benhamiae [10] = experiment: Antimicrobial activity against Trichophyton mentagrophytes (ATCC 4807); format: functional, Arthroderma benhamiae; summary of the method: as §1
Candida albicans [11] = experiment: Compound was tested for the antimicrobial activity against Candida albicans (ATCC 10231, NRRL Y-477); Range is 50 to >100; format: functional; summary of the method: as §2
Enterococcus faecalis [12] = experiment: Compound was tested for the antimicrobial activity against Streptococcus faecalis (ATCC 10541); Range is 25-50; format: functional; summary of the method: as §2
Trichophyton benhamiae [13] = experiment: Compound was tested for the antimicrobial activity against Trichophyton mentagrophytes (ATCC 4807); Range is 12.5-25; format: functional, Arthroderma benhamiae; summary of the method: as §1
Trichophyton benhamiae [14] = experiment: Compound was tested for the antimicrobial activity against Trichophyton mentagrophytes (ATCC 4807); Range is <3.1-25; format: functional, Arthroderma benhamiae; summary of the method: as §1
Trichophyton benhamiae [15] = experiment: Compound was tested for the antimicrobial activity against Trichophyton mentagrophytes (ATCC 4807); Range is 100 to >100; format: functional, Arthroderma benhamiae; summary of the method: as §1
Trichophyton benhamiae [16] = experiment: Compound was tested for the antimicrobial activity against Trichophyton mentagrophytes (ATCC 4807); Range is 6.2-12.5; format: functional, Arthroderma benhamiae; summary of the method: as §1
Bacillus subtilis = experiment: Compound was tested for its antimicrobial activity against Bacillus subtilis (ATCC 6633); format: functional; summary of the method: as §2
Cutibacterium acnes = experiment: Compound was tested for its antimicrobial activity against Propionibacterium acnes (ATCC 6919); format: functional
Summary of the method: (§3)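 Anaerobic bacteria were grown 72 h at 32 °C in fluid thioglycollate medium and used undiluted to inoculate, by Steers replicator, Eugon agar containing serial twofold compound dilutions made in DMF or 50% aqueous DMF (final 100 to 3.1 mcg/mL, ≤1% DMF). MIC was read after 72 h of anaerobic incubation (Gas-Pak jar) at 37 °C.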

Enterococcus faecalis [17] = experiment: Compound was tested for its antimicrobial activity against Streptococcus faecalis (ATCC 10541); format: functional; summary of the method: as §2
[18] = system: Staphylococcus epidermidis; experiment: Compound was tested for its antimicrobial activity against Staphylococcus epidermidis (ATCC 12228); format: functional; summary of the method: as §2
Staphylococcus aureus [19] = experiment: Compound was tested for its antimicrobial activity against Staphylococcus aureus (ATCC 151); format: functional; summary of the method: as §2
Staphylococcus aureus [20] = experiment: Compound was tested for its antimicrobial activity against Staphylococcus aureus (NRRL B2747); format: functional; summary of the method: as §2
Staphylococcus aureus [21] = experiment: Compound was tested for its antimicrobial activity against Staphylococcus aureus(9-195); format: functional; summary of the method: as §2
Staphylococcus aureus [22] = experiment: Compound was tested for its antimicrobial activity against Staphylococcus aureus(9-267); format: functional; summary of the method: as §2
Staphylococcus aureus [23] = experiment: Compound was tested for the antimicrobial activity against Staphylococcus aureus (ATCC 6538, NRRL B2747); Range is 0.25-0.5; format: functional; summary of the method: as §2
Enterococcus = experiment: Compound was tested for its antimicrobial activity against Enterococcus (9-25)
Trichophyton benhamiae [24] = experiment: Compound was tested for the antimicrobial activity against Trichophyton mentagrophytes (ATCC 4807); Range is 6.1-12.5; format: functional, Arthroderma benhamiae; summary of the method: as §1
[25] = system: Clostridium acetobutylicum; experiment: Compound was tested for its antimicrobial activity against Clostridium acetobutylicum (ATCC 824); format: functional; summary of the method: as §3
[26] = Compound was tested for its antimicrobial activity against Sarcina subflava (ATCC 7468); format: functional; summary of the method: as §2
Staphylococcus aureus [27] = experiment: Compound was tested for its antimicrobial activity against Staphylococcus aureus (9-195); format: functional; summary of the method: as §2
Staphylococcus aureus [28] = experiment: Compound was tested for its antimicrobial activity against Staphylococcus aureus (9-267); format: functional; summary of the method: as §2
Staphylococcus aureus [29] = experiment: Compound was tested for its antimicrobial activity against Staphylococcus aureus (ATCC 6538); format: functional; summary of the method: as §2

C=C1C(=O)c2cc(Br)ccc2OC1c1ccc(Br)cc1 (stereo not given)
MIC (Trichophyton benhamiae [1]): 12.5 µg/mL (≈ 31.7 µM) | MIC (Candida albicans [2]): > 100 µg/mL

C=C1C(=O)c2ccccc2SC1c1ccccc1 (stereo not given)
MIC (Aspergillus niger): > 100 µg/mL | MIC (Candida albicans [3]): > 100 µg/mL | MIC (Enterococcus faecalis [4]): > 100 µg/mL | MIC (Trichophyton benhamiae [5]): > 50 µg/mL | MIC (Staphylococcus aureus [6]): 50 µg/mL (≈ 198 µM)

C=C1C(=O)c2ccccc2OC1c1cccc(Cl)c1 (stereo not given)
MIC (Staphylococcus aureus [7]): < 3.1 µg/mL | MIC (Trichophyton benhamiae [8]): < 3.1 µg/mL

O=C1/C(=C/Cl)C(c2ccccc2)Oc2ccccc21 (stereo not given)
MIC (Aspergillus niger): > 100 µg/mL | MIC (Candida albicans [3]): > 100 µg/mL | MIC (Enterococcus faecalis [4]): > 100 µg/mL | MIC (Staphylococcus aureus [9]): > 100 µg/mL | MIC (Trichophyton benhamiae [10]): > 100 µg/mL

C=C1C(=O)c2ccccc2OC1c1ccc(C(C)(C)C)cc1 (stereo not given)
MIC (Candida albicans [11]): > 50 µg/mL | MIC (Enterococcus faecalis [12]): 25 µg/mL (≈ 85.5 µM) | MIC (Staphylococcus aureus [7]): < 3.1 µg/mL | MIC (Trichophyton benhamiae [13]): 12.5 µg/mL (≈ 42.8 µM)

C=C1C(=O)c2ccccc2OC1c1ccc(Cl)cc1 (stereo not given)
MIC (Staphylococcus aureus [9]): < 3.1 µg/mL | MIC (Trichophyton benhamiae [14]): < 3.1 µg/mL

C=C1C(=O)c2cc(Br)ccc2OC1c1ccccc1 (stereo not given)
MIC (Aspergillus niger): > 100 µg/mL | MIC (Candida albicans [3]): > 100 µg/mL | MIC (Enterococcus faecalis [4]): > 100 µg/mL | MIC (Staphylococcus aureus [9]): 50 µg/mL (≈ 159 µM) | MIC (Trichophyton benhamiae [15]): > 100 µg/mL

C=C1C(=O)c2ccccc2OC1c1ccccc1 (stereo not given)
MIC (Aspergillus niger): 100 µg/mL (≈ 423 µM) | MIC (Trichophyton benhamiae [16]): 6.2 µg/mL (≈ 26.2 µM)

CN(C)/C=C1\C(=O)c2ccccc2OC1c1ccccc1 (stereo not given)
MIC (Aspergillus niger): > 100 µg/mL | MIC (Candida albicans [3]): > 100 µg/mL | MIC (Enterococcus faecalis [4]): > 100 µg/mL | MIC (Staphylococcus aureus [9]): > 100 µg/mL | MIC (Trichophyton benhamiae [10]): 100 µg/mL (≈ 358 µM)

C=C1C(=O)c2ccccc2OC1(c1ccccc1)c1ccccc1
MIC (Bacillus subtilis): 0.25 µg/mL (≈ 0.8 µM) | MIC (Cutibacterium acnes): 3.1 µg/mL (≈ 9.92 µM) | MIC (Enterococcus faecalis [17]): 1 µg/mL (≈ 3.2 µM) | MIC (Enterococcus faecalis [4]): 0.78 µg/mL (≈ 2.5 µM) | MIC [18]: 0.25 µg/mL (≈ 0.8 µM) | MIC (Staphylococcus aureus [19]): 0.25 µg/mL (≈ 0.8 µM) | MIC (Staphylococcus aureus [20]): 0.5 µg/mL (≈ 1.6 µM) | MIC (Staphylococcus aureus [21]): 0.5 µg/mL (≈ 1.6 µM) | MIC (Staphylococcus aureus [22]): 0.5 µg/mL (≈ 1.6 µM) | MIC (Staphylococcus aureus [23]): 0.25 µg/mL (≈ 0.8 µM) | MIC (Trichophyton benhamiae [10]): > 100 µg/mL | MIC (Enterococcus): 1 µg/mL (≈ 3.2 µM)

C=C1C(=O)c2ccccc2OC1c1ccc(Br)cc1 (stereo not given)
MIC (Staphylococcus aureus [7]): < 3.1 µg/mL | MIC (Trichophyton benhamiae [24]): 6.1 µg/mL (≈ 19.4 µM)

C=C1C(=O)c2ccccc2OC1c1cccc2ccccc12 (stereo not given)
MIC (Aspergillus niger): > 100 µg/mL | MIC (Candida albicans [11]): > 50 µg/mL | MIC (Enterococcus faecalis [4]): 50 µg/mL (≈ 175 µM) | MIC (Staphylococcus aureus [7]): < 3.1 µg/mL | MIC (Trichophyton benhamiae [16]): 6.2 µg/mL (≈ 21.7 µM)

Oc1c(I)cc(Cl)c2cccnc12 [CLIOQUINOL]
MIC (Bacillus subtilis): 6.2 µg/mL (≈ 20.3 µM) | MIC [25]: < 6.2 µg/mL | MIC (Cutibacterium acnes): 25 µg/mL (≈ 81.8 µM) | MIC [26]: 3.1 µg/mL (≈ 10.1 µM) | MIC (Staphylococcus aureus [27]): 12.5 µg/mL (≈ 40.9 µM) | MIC (Enterococcus faecalis [17]): 12.5 µg/mL (≈ 40.9 µM) | MIC [18]: 12.5 µg/mL (≈ 40.9 µM) | MIC (Staphylococcus aureus [28]): 12.5 µg/mL (≈ 40.9 µM) | MIC (Staphylococcus aureus [19]): 3.1 µg/mL (≈ 10.1 µM) | MIC (Staphylococcus aureus [29]): 12.5 µg/mL (≈ 40.9 µM) | MIC (Staphylococcus aureus [20]): 12.5 µg/mL (≈ 40.9 µM) | MIC (Enterococcus): 25 µg/mL (≈ 81.8 µM)

C=C(CC)C(=O)c1ccc(OCC(=O)O)c(Cl)c1Cl [ETHACRYNIC ACID]
MIC (Aspergillus niger): > 100 µg/mL | MIC (Candida albicans [3]): > 100 µg/mL | MIC (Enterococcus faecalis [4]): > 100 µg/mL | MIC (Staphylococcus aureus [9]): > 100 µg/mL | MIC (Trichophyton benhamiae [10]): > 100 µg/mL

Oc1c(Cl)cc(Cl)c(Cl)c1Cc1c(O)c(Cl)cc(Cl)c1Cl [HEXACHLOROPHENE]
MIC (Bacillus subtilis): 0.125 µg/mL (≈ 0.307 µM) | MIC [25]: 0.06 µg/mL (≈ 0.147 µM) | MIC (Cutibacterium acnes): 0.06 µg/mL (≈ 0.147 µM) | MIC [26]: 0.06 µg/mL (≈ 0.147 µM) | MIC (Staphylococcus aureus [27]): 1 µg/mL (≈ 2.46 µM) | MIC (Enterococcus faecalis [17]): 0.125 µg/mL (≈ 0.307 µM) | MIC [18]: 0.5 µg/mL (≈ 1.23 µM) | MIC (Staphylococcus aureus [28]): 1 µg/mL (≈ 2.46 µM) | MIC (Staphylococcus aureus [19]): 0.5 µg/mL (≈ 1.23 µM) | MIC (Staphylococcus aureus [29]): 0.5 µg/mL (≈ 1.23 µM) | MIC (Staphylococcus aureus [20]): 0.5 µg/mL (≈ 1.23 µM) | MIC (Enterococcus): 1 µg/mL (≈ 2.46 µM)
